ChEMBL document CHEMBL3352559, “Synthesis and pharmacological investigation of aralkyl diamine derivatives as potential triple reuptake inhibitors” (Eur J Med Chem, 2014)

Tests used:
[1] = system: Salmonella typhimurium; assay: Mutagenic activity in Salmonella typhimurium TA98 assessed as number of reversion mutation at 1000 ug/plate; type: toxicity, organism-based; settings: salmonella enterica subsp. enterica serovar typhimurium
Outline: (§1)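 Ames reversion test in Salmonella typhimurium TA98 and TA100, with and without rat liver S9 metabolic activation. Compound was dissolved in DMSO and added at 3–5000 μg/plate. Each dose, vehicle and positive control was plated in triplicate, and revertant colonies were counted.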

[2] = system: Salmonella typhimurium; assay: Mutagenic activity in Salmonella typhimurium TA100 assessed as number of reversion mutation at 100 ug/plate; type: toxicity, organism-based; settings: salmonella enterica subsp. enterica serovar typhimurium; outline: as §1
[3] = biological target: Sodium-dependent serotonin transporter (Homo sapiens, UniProt P31645); assay: Inhibition of [3H]-serotonin uptake in human SERT expressed in HEK293 cells by scintillation counting; type: cell-based
[4] = biological target: Sodium-dependent noradrenaline transporter (Homo sapiens, UniProt P23975); assay: Inhibition of [3H]-NE uptake in human norepinephrine transporter expressed in HEK293 cells by scintillation counting; type: cell-based
[5] = biological target: Sodium-dependent dopamine transporter (Homo sapiens, UniProt Q01959); assay: Inhibition of [3H]-DA uptake in human dopamine transporter expressed in HEK293 cells by scintillation counting; type: cell-based
[6] = system: Salmonella typhimurium; assay: Mutagenic activity in Salmonella typhimurium TA100 assessed as number of reversion mutation at 300 ug/plate; type: toxicity, organism-based; settings: salmonella enterica subsp. enterica serovar typhimurium; outline: as §1
[7] = system: Salmonella typhimurium; assay: Mutagenic activity in Salmonella typhimurium TA100 assessed as number of reversion mutation at 5000 ug/plate; type: toxicity, organism-based; settings: salmonella enterica subsp. enterica serovar typhimurium; outline: as §1
[8] = system: Rattus norvegicus; assay: Antidepressant activity in rat assessed as reduction in immobility time at 10 mg/kg, po by forced swimming test relative to control; type: functional
Outline: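 Male rats dosed orally at 5, 10 or 20 mg/kg alongside vehicle and venlafaxine 30 mg/kg PO groups. 1 h post-dose, each rat placed in a glass cylinder (40 cm × 18 cm) holding 15 cm of 25 ± 1 °C water. Immobility time recorded over a 6 min trial; significant main effects followed by post hoc Fisher's test.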

[9] = Acute toxicity in KM mouse assessed as survival at 450 mg/kg, po up to 14 days (reference value: 100%); type: organism-based; set-up: dose 450 mg/kg, route oral; settings: in vivo
[10] = Acute toxicity in KM mouse assessed as survival at 150 mg/kg, po up to 14 days (reference value: 100%); type: organism-based; set-up: dose 150 mg/kg, route oral; settings: in vivo
[11] = AUC (0 to time) in Sprague-Dawley rat at 0.5 mg/kg, iv; type: ADME, organism-based; set-up: dose 0.5 mg/kg, route intravenous; settings: plasma
Outline: (§2)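 Male SD rats, fasted overnight until 6 h post-dose. PO group received single 2 mg/kg with heparinized blood sampled at 5, 15, 30 min, 1, 2, 4, 8, 24 h. IV group received single 0.5 mg/kg via femoral vein with sampling at 5, 15, 30 min, 1, 2, 4 h. Plasma stored at -40 °C, quantified by LC/MS/MS; 24 rats per group.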

[12] = AUC (0 to infinity) in Sprague-Dawley rat at 0.5 mg/kg, iv; type: ADME, organism-based; set-up: time infinity, dose 0.5 mg/kg, route intravenous; settings: plasma; outline: as §2
[13] = Mean residence time in Sprague-Dawley rat at 0.5 mg/kg, iv; type: ADME, organism-based; set-up: dose 0.5 mg/kg, route intravenous; settings: in vivo
Outline: (§3)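 Male SD rats, fasted overnight until 6 h post-dose; single 0.5 mg/kg femoral-vein injection; blood drawn into heparin at 5, 15, 30 min, 1, 2 and 4 h; plasma stored at -40 °C; drug levels by LC/MS/MS; noncompartmental parameters.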

[14] = Apparent volume of distribution during terminal phase in Sprague-Dawley rat at 2 mg/kg, po; type: ADME, organism-based; set-up: dose 2 mg/kg, route oral; settings: in vivo, read-out: Vz/F; outline: as §2
[15] = system: Rattus norvegicus; assay: Apparent volume of distribution during terminal phase in Sprague-Dawley rat at 0.5 mg/kg, iv; type: ADME, organism-based; set-up: dose 0.5 mg/kg, route intravenous; settings: in vivo; outline: as §2
[16] = Apparent oral clearance in Sprague-Dawley rat at 2 mg/kg, po; type: ADME, organism-based; set-up: dose 2 mg/kg, route oral; settings: in vivo; outline: as §2
[17] = Elimination half life in Sprague-Dawley rat at 0.5 mg/kg, iv; type: ADME, organism-based; set-up: dose 0.5 mg/kg, route intravenous; settings: in vivo, read-out: beta t1/2 (converted); outline: as §3
[18] = Cmax in Sprague-Dawley rat at 2 mg/kg, po; type: ADME, organism-based; set-up: dose 2 mg/kg, route oral; settings: in vivo; outline: as §2
[19] = Drug uptake in Sprague-Dawley rat plasma at 0.5 mg/kg iv after 0.25 hrs; type: ADME, organism-based; set-up: dose 0.5 mg/kg, route intravenous; outline: as §3
[20] = Drug uptake in Sprague-Dawley rat plasma at 0.5 mg/kg iv after 2 hrs; type: ADME, organism-based; set-up: dose 0.5 mg/kg, route intravenous; outline: as §3
[21] = Drug uptake in Sprague-Dawley rat brain at 0.5 mg/kg iv after 4 hrs; type: ADME, organism-based; set-up: dose 0.5 mg/kg, route intravenous; settings: read-out: Drug uptake
[22] = biological target: Adenosine receptor A3 (Homo sapiens) (UniProt P0DMS8); assay: Displacement of [3H]ABMECA from human adenosine A3 receptor at 10 uM relative to control
Outline: (§4)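 Outsourced CNS panel of 55 receptor binding assays run by Cerep. Compound tested at 10 μM, the default primary-binding concentration, with inhibition expressed relative to control. Inhibition above 50% taken as a significant effect.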

[23] = biological target: Adrenergic receptor alpha-1 (Homo sapiens) (UniProt P35348+P25100+P35368); assay: Displacement of [3H]prazosin from alpha1-adrenergic receptor (unknown origin) at 10 uM relative to control
Outline: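 Outsourced CNS receptor panel (55 binding assays); compound tested at 10 μM in primary radioligand binding; specific binding inhibition expressed relative to control, with >50% inhibition taken as a significant effect.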

[24] = biological target: Adrenergic receptor alpha-2 (Homo sapiens) (UniProt P08913+P18825+P18089); assay: Displacement of [3H]-RX-821002 from alpha-2 adrenergic receptor (unknown origin) at 10 uM relative to control; type: protein assay; outline: as §4
[25] = biological target: Cannabinoid receptor 1 (Homo sapiens) (UniProt P21554); assay: Displacement of [3H]-CP55940 from human CB1 receptor at 10 uM relative to control; outline: as §4
[26] = biological target: Histamine H1 receptor (Homo sapiens) (UniProt P35367); assay: Displacement of [3H]Pyrilamine from human histamine H1 receptor at 10 uM relative to control; outline: as §4
[27] = biological target: Substance-K receptor (Homo sapiens) (UniProt P21452); assay: Displacement of [125I]NKA from human NK2 receptor at 10 uM relative to control; outline: as §4
[28] = biological target: 5-hydroxytryptamine receptor 1A (Homo sapiens) (UniProt P08908); assay: Displacement of [3H]OHDPAT from human 5-HT1A receptor at 10 uM relative to control; outline: as §4
[29] = biological target: 5-hydroxytryptamine receptor 6 (Homo sapiens) (UniProt P50406); assay: Displacement of [3H]LSD from human 5-HT6 receptor at 10 uM relative to control; outline: as §4
[30] = biological target: Vasoactive intestinal polypeptide receptor 1 (Homo sapiens) (UniProt P32241); assay: Displacement of [125I]VIP from human VPAC1 receptor at 10 uM relative to control; outline: as §4
[31] = biological target: Vasopressin V1a receptor (Homo sapiens) (UniProt P37288); assay: Displacement of [3H]AVP from human V1a receptor at 10 uM relative to control; outline: as §4
[32] = species: Homo sapiens; assay: Inhibition of Kv channel (unknown origin) at 10 uM by [125I]alpha-dendrotoxin binding assay relative to control
Outline: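 Radioligand binding was run at a contract laboratory as part of a 55-target CNS receptor panel. Test concentration was 10 μM. Inhibition of specific binding was expressed relative to control, and inhibition greater than 50% was taken as significant.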

[33] = Drug uptake in Sprague-Dawley rat brain at 0.5 mg/kg ip after 0.08 hrs

Vasopressin V1a receptor (Homo sapiens), sequence (P37288 whole entry, looked up): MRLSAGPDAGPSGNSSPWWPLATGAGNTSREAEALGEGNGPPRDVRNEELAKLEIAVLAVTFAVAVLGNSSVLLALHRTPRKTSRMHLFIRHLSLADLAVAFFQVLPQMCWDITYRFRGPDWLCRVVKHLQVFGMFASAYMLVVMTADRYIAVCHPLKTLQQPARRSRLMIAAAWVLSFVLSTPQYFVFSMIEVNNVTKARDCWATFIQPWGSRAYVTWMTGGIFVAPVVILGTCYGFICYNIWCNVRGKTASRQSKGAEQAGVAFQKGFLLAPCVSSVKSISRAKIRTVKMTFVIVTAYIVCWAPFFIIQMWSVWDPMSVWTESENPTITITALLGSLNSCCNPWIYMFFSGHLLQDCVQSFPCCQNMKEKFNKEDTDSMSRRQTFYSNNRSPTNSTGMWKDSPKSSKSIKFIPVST
Sodium-dependent dopamine transporter, sequence (Q01959 whole entry): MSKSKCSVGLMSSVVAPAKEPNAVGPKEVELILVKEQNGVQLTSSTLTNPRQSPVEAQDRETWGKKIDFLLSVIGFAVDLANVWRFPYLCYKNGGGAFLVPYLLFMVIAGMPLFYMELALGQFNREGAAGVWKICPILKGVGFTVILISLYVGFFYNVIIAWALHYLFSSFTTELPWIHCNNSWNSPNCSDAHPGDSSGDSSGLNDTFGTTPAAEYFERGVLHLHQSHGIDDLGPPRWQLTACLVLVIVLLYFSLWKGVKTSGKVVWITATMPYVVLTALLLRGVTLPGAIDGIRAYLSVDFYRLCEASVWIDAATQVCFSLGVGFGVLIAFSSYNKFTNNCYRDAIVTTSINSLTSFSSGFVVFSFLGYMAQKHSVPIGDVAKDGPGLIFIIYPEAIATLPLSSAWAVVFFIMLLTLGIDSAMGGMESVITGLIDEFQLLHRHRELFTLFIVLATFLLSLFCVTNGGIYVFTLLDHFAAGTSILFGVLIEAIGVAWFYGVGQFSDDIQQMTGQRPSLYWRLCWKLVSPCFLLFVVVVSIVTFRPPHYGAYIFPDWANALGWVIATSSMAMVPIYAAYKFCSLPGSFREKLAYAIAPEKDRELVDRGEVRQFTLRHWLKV
Substance-K receptor (Homo sapiens), sequence (P21452 whole entry): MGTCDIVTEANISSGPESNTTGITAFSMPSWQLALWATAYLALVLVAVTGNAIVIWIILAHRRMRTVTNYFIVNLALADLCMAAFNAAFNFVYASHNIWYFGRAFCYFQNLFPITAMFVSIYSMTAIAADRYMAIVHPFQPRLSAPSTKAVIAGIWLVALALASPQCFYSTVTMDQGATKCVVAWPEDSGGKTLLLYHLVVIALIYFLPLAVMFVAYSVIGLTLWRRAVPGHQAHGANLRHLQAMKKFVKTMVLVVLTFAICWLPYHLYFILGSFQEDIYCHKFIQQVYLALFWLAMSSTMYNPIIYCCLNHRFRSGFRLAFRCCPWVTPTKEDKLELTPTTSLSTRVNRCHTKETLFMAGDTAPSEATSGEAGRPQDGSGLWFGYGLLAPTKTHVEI
5-hydroxytryptamine receptor 6 (Homo sapiens), sequence (P50406 whole entry): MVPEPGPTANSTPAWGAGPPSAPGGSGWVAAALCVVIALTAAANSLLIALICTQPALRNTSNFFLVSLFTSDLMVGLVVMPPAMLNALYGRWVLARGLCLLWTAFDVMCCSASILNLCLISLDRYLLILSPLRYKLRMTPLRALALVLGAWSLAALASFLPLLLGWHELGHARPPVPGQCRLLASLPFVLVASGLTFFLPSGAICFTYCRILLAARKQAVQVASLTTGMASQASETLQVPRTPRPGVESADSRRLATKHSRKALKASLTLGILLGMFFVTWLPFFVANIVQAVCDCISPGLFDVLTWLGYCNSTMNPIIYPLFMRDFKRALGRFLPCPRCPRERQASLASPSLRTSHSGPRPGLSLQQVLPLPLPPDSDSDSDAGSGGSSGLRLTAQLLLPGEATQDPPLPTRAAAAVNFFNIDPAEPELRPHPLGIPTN
Cannabinoid receptor 1 (Homo sapiens), sequence (P21554 whole entry): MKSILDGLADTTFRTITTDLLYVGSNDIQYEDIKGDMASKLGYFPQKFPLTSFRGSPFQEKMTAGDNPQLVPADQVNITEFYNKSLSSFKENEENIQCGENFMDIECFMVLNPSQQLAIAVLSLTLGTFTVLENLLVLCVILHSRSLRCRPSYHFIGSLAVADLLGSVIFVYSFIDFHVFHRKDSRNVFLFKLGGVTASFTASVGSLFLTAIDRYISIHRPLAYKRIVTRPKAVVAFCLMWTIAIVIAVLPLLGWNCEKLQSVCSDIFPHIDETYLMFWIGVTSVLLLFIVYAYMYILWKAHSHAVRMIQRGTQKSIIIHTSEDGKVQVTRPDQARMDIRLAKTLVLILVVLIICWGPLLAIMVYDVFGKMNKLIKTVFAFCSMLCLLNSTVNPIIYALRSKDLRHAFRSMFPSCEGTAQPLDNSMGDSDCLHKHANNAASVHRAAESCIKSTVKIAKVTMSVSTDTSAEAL
Sodium-dependent noradrenaline transporter, sequence (P23975 whole entry): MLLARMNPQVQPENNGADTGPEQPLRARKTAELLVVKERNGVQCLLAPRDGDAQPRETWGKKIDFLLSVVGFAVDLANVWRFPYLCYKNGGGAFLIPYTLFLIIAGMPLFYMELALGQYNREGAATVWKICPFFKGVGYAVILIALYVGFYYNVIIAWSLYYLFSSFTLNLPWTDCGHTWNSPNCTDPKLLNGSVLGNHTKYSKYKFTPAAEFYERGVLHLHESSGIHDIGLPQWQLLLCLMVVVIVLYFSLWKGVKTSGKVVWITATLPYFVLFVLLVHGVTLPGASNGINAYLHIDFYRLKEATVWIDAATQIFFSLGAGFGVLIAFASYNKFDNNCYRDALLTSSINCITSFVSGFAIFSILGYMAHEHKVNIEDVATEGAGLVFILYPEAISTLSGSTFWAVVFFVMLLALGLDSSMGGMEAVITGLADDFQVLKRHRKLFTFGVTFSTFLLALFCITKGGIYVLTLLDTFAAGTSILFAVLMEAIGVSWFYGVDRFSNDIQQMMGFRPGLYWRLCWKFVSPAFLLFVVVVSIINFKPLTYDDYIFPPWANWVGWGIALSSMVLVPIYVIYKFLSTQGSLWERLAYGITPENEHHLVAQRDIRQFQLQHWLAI
Adenosine receptor A3 (Homo sapiens), sequence (P0DMS8 whole entry): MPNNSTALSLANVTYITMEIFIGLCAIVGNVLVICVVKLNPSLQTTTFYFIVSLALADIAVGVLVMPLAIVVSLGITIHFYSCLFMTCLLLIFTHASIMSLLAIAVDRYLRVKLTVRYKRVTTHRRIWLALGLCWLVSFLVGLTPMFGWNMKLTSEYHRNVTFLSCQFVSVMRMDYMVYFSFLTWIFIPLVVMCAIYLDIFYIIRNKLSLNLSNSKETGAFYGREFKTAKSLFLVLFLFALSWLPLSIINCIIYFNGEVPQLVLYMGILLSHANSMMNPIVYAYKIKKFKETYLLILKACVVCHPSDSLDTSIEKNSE
Vasoactive intestinal polypeptide receptor 1 (Homo sapiens), sequence (P32241 whole entry): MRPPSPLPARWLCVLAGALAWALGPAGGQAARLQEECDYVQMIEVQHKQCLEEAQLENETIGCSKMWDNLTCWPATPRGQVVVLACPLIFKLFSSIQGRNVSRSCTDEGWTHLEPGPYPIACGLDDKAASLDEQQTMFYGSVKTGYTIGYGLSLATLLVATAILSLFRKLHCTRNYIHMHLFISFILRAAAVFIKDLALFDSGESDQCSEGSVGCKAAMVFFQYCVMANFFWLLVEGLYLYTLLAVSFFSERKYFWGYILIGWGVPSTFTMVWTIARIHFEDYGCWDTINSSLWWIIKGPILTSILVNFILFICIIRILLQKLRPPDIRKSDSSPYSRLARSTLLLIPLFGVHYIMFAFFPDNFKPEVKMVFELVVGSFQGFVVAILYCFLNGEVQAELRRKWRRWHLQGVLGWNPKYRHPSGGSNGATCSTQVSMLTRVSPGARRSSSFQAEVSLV
5-hydroxytryptamine receptor 1A (Homo sapiens), sequence (P08908 whole entry): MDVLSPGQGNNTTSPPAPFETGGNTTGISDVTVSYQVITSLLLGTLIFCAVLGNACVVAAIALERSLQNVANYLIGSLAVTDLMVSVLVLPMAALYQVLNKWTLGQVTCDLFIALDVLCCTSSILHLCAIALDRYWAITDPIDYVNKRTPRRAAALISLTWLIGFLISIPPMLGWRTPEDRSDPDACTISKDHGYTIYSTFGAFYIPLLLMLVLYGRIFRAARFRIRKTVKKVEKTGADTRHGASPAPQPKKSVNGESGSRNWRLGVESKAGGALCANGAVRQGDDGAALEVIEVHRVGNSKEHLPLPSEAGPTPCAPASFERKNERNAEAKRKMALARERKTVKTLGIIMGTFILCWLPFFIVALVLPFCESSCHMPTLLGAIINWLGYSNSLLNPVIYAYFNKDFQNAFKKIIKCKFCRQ
Histamine H1 receptor (Homo sapiens), sequence (P35367 whole entry): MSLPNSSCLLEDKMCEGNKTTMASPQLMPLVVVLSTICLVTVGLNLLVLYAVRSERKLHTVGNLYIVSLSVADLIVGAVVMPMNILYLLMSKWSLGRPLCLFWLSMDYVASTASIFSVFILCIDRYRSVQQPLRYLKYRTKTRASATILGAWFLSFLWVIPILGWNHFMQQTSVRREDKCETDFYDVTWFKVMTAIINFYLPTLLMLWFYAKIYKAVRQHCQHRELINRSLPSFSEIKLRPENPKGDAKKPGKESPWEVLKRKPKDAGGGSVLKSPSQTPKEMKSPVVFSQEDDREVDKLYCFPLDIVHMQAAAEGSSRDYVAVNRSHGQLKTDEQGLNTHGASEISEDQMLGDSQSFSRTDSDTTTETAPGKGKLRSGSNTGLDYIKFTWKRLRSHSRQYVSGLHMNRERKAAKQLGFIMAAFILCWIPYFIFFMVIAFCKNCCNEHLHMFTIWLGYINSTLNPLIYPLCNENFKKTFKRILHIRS

SMILES: CN(C)CCC(c1ccc(Cl)c(Cl)c1)N1CCOCC1 (stereo not drawn)
- Activity [1]: 31
- Activity [2]: 74
- IC50 [3]: 378 nM
- IC50 [4]: 478 nM
- IC50 [5]: 247 nM
- Activity [6]: 93
- Activity [7]: 77
- inhibition in vivo at 10 mg/kg [8]: 47%
- survival at 336 h [9]: 100%
- survival at 336 h [10]: 100%
- AUC [11]: 78.6 ng·h/mL
- AUC(0-inf) [12]: 83.7 ng·h/mL
- MRT [13]: 1.06 h
- Vd/F [14]: 164 L/kg
- Vz/F [15]: 8.3 L/kg
- CL/F [16]: 417 mL/min/kg
- half-life [17]: 1 h
- Cmax [18]: 26.8 ng/mL
- concentration at 0.25 h [19]: 42 ng/mL
- concentration at 2 h [20]: 10.9 ng/mL
- concentration at 4 h [21]: 42.2 ng/mL
- inhibition [22]: 2.6%
- inhibition [23]: 2.6%
- inhibition [24]: 9.6%
- inhibition [25]: -6.2%
- inhibition [26]: 22.7%
- inhibition [27]: -7%
- inhibition [28]: -0.8%
- inhibition [29]: 2.4%
- inhibition [30]: 2.2%
- inhibition [31]: 3.3%
- inhibition [32]: -3.6%
- concentration at 0.08 h [33]: 1120 ng/mL
